Most compounds without a hit are left out; they make up all but 1.7% or so of the library.
Neddyl block: inhibitors of cullin neddylation, primary screen, biochemical, TR-FRET, uHTS, NAE and Ubc12; 0.58% of 360,000 active; inhibition, % at 25 µM; AID 651699, 2012; NEDD8-conjugating enzyme Ubc12 (Homo sapiens) + NEDD8-activating enzyme E1 regulatory …; in the data active = inhibition above about 36%
DSG3 Ab inh: inhibitors of pemphigus antibody binding to DSG3, primary screen, biochemical, bead-based, flow cytometry, scFv-GFP; binding (percent of control), % at 10 µM; Desmoglein-3 (Homo sapiens), P32926; DSG3-coupled beads, scFv-anti-DSG3-GFP binding; hits give low values; 0.48% of 310,000 active; AID 588358, 2011;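 active = binding more than 3 SD below its plate's average and above zero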;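 also: hits lower antibody fragment binding to DSG3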
Target sequence (P32926 whole entry, looked up, the tested form may be a part): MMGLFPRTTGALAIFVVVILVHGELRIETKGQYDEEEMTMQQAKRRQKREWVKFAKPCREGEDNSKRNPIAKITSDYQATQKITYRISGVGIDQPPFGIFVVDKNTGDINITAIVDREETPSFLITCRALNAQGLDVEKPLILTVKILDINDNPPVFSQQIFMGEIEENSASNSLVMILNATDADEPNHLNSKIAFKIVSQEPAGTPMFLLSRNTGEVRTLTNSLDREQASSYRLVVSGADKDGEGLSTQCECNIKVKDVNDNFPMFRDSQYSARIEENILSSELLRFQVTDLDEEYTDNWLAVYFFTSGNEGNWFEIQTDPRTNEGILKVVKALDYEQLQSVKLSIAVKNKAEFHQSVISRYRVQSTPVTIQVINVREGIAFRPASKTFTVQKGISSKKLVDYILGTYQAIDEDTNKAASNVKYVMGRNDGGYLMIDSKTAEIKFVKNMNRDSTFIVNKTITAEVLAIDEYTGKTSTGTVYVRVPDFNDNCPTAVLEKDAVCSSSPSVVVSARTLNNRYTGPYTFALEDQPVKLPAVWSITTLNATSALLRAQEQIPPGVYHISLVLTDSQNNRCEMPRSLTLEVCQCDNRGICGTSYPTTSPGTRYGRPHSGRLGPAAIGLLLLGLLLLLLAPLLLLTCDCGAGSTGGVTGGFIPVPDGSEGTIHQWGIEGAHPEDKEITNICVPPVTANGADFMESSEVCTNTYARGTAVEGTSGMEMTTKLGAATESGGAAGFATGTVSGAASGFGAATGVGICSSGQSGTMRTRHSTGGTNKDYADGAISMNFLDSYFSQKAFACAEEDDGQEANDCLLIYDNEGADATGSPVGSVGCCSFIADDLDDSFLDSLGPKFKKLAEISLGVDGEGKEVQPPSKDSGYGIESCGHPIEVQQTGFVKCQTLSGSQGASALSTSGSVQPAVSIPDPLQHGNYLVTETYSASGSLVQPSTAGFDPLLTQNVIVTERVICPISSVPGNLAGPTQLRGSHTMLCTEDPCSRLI
Efflux pump mplx: inhibitors of Candida efflux pumps in yeast, primary screen, S. cerevisiae, Nile Red, multiplex. 0.44% of 330,000 active. AID 485275, 2010. S. cerevisiae Candida pump triplex. inhibition, % at 10 µM;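 active = plate passing quality check with inhibition over a set limit, or well fluorescence over plate mean plus 4 SD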;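 also: Nile Red retained in pooled yeast measured as flow cytometry median fluorescence; 0% = buffer negative control and 100% = Enniatin B positive control; higher means more Nile Red kept so more efflux inhibition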
Arr AP2 block: inhibitors of beta-arrestin/AP2 binding, primary screen, biochemical, GPCR trafficking, flow cytometry; beta-arrestin 1 C-terminal peptide binding to AP2 beta2-adaptin appendage (human); 0.31% of 340,000 active; FITC-arrestin peptide / GST-AP2 beads; AP2 beta2 appendage carries R879A mutation; AID 504490, 2011; inhibition, % at 10 µM;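 active = inhibition above a set limit, near 3 SD of compounds lacking own fluorescence, cut at about 54% in these data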;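 also: plate controls were DMSO wells for no effect and 5 µM unlabelled arrestin peptide for full effect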
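system = GST-tagged AP2 beta2-adaptin appendage (R879A) on 4 µm glutathione beads | reagent = FITC-labelled arrestin peptide probe, 50 nM final | schedule = compound with beads 12 min RT, then probe 1 h RT | signal = HyperCyt-sampled flow cytometry, FL1 channel, ex 488/em 535 nm | read-out = percent response from loss of bead-bound FITC fluorescence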
Yeast cmpd fluor: compound fluorescence in yeast efflux pump counter-screen. shares compounds with Efflux pump mplx. S. cerevisiae AD/pABC3, flow cytometry. fluorescence ratio to DMSO, % at 10 µM. 4% of 1,700 active. AID 588517;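 active = fluorescence ratio to DMSO above its plate's cutoff, the plate mean ratio plus 5 SD, cut at about 210% in these data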;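 also: unstained yeast with no Nile Red so the signal is compound autofluorescence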
Mdr1 pump inh: inhibitors of Candida albicans Mdr1 efflux, confirmation, flow cytometry, singleplex, Cherry Pick1 set. shares compounds with Efflux pump mplx. S. cerevisiae AD/CaMDR1, Nile Red efflux. inhibition, % at 10 µM. 1% of 1,700 active; in the data active = inhibition above about 26%;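 also: 0% = DMSO vehicle and 100% = reference inhibitor; higher means more Nile Red retained so more efflux inhibition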
CaCdr2 efflux inh: inhibitors of Candida albicans Cdr2 efflux pump, confirmation, S. cerevisiae AD/CaCDR2, flow cytometry, cherry pick 1, singleplex; shares compounds with Efflux pump mplx; Nile Red retention ratio vs DMSO, % at 10 µM; AID 588520, 2011; 4% of 1,700 active; Nile Red retention; in the data active = Nile Red retention ratio vs DMSO above about 190%;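 also: higher ratio means more blocking of Cdr2 efflux of the dye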
CaCdr1 efflux inh: inhibitors of Candida albicans Cdr1 efflux pump, confirmation, S. cerevisiae AD/CaCDR1, flow cytometry, cherry pick 1, singleplex; shares compounds with Efflux pump mplx; Nile Red efflux; inhibition, % at 10 µM; 1% of 1,700 active; AID 588522, 2011;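 active = inhibition above the screen-wide mean plus twice its standard deviation, cut at about 32% in these data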
* = called active by the depositor; ? = inconclusive; . = no result given.

SMILES | Neddyl block | DSG3 Ab inh | Efflux pump mplx | Arr AP2 block | Yeast cmpd fluor | Mdr1 pump inh | CaCdr2 efflux inh | CaCdr1 efflux inh
CC1CCc2onc(C(=O)NCc3ccco3)c2C1 (centres undefined) | 11 | . | 0 | -3 | . | . | . | .
Cn1c(SCC(=O)Nc2ccc3nc(SCC(=O)NC4CC4)sc3c2)nnc1-c1ccccc1 | -3 | 100 | 1.1* | 5 | 100 | 0 | 123 | 0
CCCS(=O)(=O)c1nc(S(=O)(=O)c2ccc(C)cc2)c(NCc2ccco2)s1 | -2 | . | 10* | -3 | 98 | 0 | 87 | 0
c1ccc(CN(Cc2ccco2)C(c2ccncc2)c2nnnn2C2CCCC2)cc1 (centres undefined) | -10 | 99 | 0.6* | -12 | 108 | 0 | 101 | 0
O=C1c2cc(Cl)ccc2OC2(CCNCC2)C12CC(c1ccc(Cl)cc1)=NO2 (centres undefined) | -14 | 103 | . | 20 | 121 | 1 | 114 | 0
COCCn1c(C)cc(C(=O)CSc2nc(C)nc3sc4c(c23)CCC4)c1C | -14 | 100 | 1.6* | 4 | 110 | 0 | 112 | 0
CN(C(=O)C1CCCN1S(=O)(=O)c1ccc(Cl)cc1)c1ccccc1 (centres undefined) | 7 | ? | 0 | -2 | . | . | . | .
O=C(NNC(=O)c1ccncc1)c1ccncc1 | 6 | 110 | 0 | -1 | . | . | . | .
N#Cc1c(-c2ccccc2)cc(-c2cccs2)nc1SCC(=O)O | -20 | 103 | 1.3* | 14 | 114 | 0 | 87 | 0
Cc1ccc2nc(NC(=O)CSc3nc4ccccc4o3)sc2c1 | -70 | 105 | 0.6* | 1 | 154 | 1 | 127 | 0
CC[n+]1c(/C=C/c2ccc(OC)c(OC)c2)ccc2ccccc21 | 1 | 177 | 0.7* | -3 | 177 | 0 | 107 | 0
Cc1ccc(S(=O)(=O)Cn2nnnc2C(CC(C)C)N2CCN(c3ccccc3)CC2)cc1 (centres undefined) | -8 | . | 0.9* | 30 | 107 | 0 | 107 | 0
CCCSc1nc(C)c(-c2csc(C(C#N)=C3CCCC3)n2)cc1C#N | -23 | 111 | 0.9* | -2 | 108 | 0 | 114 | 0
C[C@H](CO)N1C[C@H](C)[C@@H](CN(C)S(=O)(=O)c2ccccc2)Oc2c(NC(=O)Nc3ccccc3)cccc2C1=O | -4 | 90 | 1 | 1 | 100 | 0 | 106 | 0
NS(=O)(=O)c1cccc(NC(=O)COC(=O)CCCc2c[nH]c3ccccc23)c1 | 0 | 107 | 0 | 9 | . | . | . | .
CCOc1cc(N2CCOCC2)c(OCC)cc1NC(=O)c1cc(C)cc(C)c1 | 27 | 92 | 0 | -16 | . | . | . | .
Cc1cc(C)n2nc(SCC(=O)c3cc(C)n(-c4cc(C)on4)c3C)nc2n1 | 3 | 120 | 0 | -12 | . | . | . | .
Cc1ccc(SCC(=O)N(Cc2nc(-c3ccccc3)no2)C(C)C)cc1 | -3 | 95 | 1.5* | -1 | 99 | 0 | 106 | 0
FC(F)(F)c1cc(C(F)(F)F)c2ccc(Oc3ccccc3)nc2n1 | -16 | 102 | 0 | 5 | . | . | . | .
CCc1ccc(-c2cc(C(=O)Nc3ccc(S(=O)(=O)NC(C)=O)cc3)c3ccccc3n2)cc1 | -16 | 63* | 0 | -3 | 104 | 0 | 97 | 0
O=C(Oc1ccccc1/C=C\C(=O)c1cc2ccccc2o1)c1ccccc1 | -43 | 124 | 16* | 10 | 103 | 0 | 100 | 0
CNCc1ccccc1OCC(=O)Nc1ccccc1 | -2 | 109 | 8.2* | 18 | 106 | 0 | 106 | 0
O=C(c1cc2c(ccc3ccccc32)o1)N1CCN(c2ncc(C(F)(F)F)cc2Cl)CC1 | -83 | 103 | 52* | -7 | 102 | 0 | 93 | 0
CC(=O)c1cccc(NC(=O)c2cc(-c3ccco3)nc3ccccc23)c1 | 14 | 123 | 0 | -5 | . | . | . | .
NC(=O)COC(=O)[C@@H]1CC(O)CN1S(=O)(=O)c1ccc2c(c1)OCCO2 (some centres undefined) | 2 | 88 | 0 | 18 | . | . | . | .
SMILES | Neddyl block | DSG3 Ab inh | Efflux pump mplx | Arr AP2 block | Yeast cmpd fluor | Mdr1 pump inh | CaCdr2 efflux inh | CaCdr1 efflux inh
N#Cc1nc(COc2ccc(Cl)cc2Cl)oc1N1CCOCC1 | -4 | 101 | 0.8* | 1 | 109 | 0 | 108 | 0
Cn1cc(Br)c(C(=O)NNC(=O)c2ccc(Cl)cc2)n1 | 10 | 125 | 8.9* | -1 | 91 | 0 | 95 | 0
CC1Cc2ccccc2N1S(=O)(=O)c1cccc(C(=O)N2CCN(c3ncccn3)CC2)c1 (centres undefined) | 8 | 102 | 0.9* | 15 | 106 | 0 | 103 | 0
COc1cc(/C=C/C(=O)OCC(=O)NCC2CCCO2)ccc1OCC#N (centres undefined) | 33 | 90 | 6.5* | 4 | 98 | 0 | 90 | 0
CCOc1ccc(NC(=O)CSc2nnc(Cc3cccn3C)n2-c2ccc(F)cc2)cc1 | 0 | 107 | 0 | 3 | 95 | 0 | 110 | 0
CCCn1c(-c2cc(OC)c(OC)c(OC)c2)nc2c1c(=O)[nH]c(=O)n2Cc1ccccc1 | . | 113 | 0.7* | 9 | 99 | 0 | 110 | 0
C=CCNc1nc(Cl)nc(Nc2ccc(OCC)cc2)n1 | -8 | 85 | 0 | 4 | . | . | . | .
COc1ccc(C(=O)Nc2sc3c(c2C#N)CCN(C(C)=O)C3)cc1 | 17 | 90 | 0.8* | 9 | 99 | 0 | 90 | 0
CC(C)c1ccc(CN2CCN(C(=O)CSc3nnnn3C3CC3)CC2)cc1 | -19 | 101 | 0 | 10 | . | . | . | .
COc1cc(C(=O)NCCc2ccc(S(=O)(=O)N3CCCC3)cc2)cc(OC)c1OC | -3 | . | 0 | 12 | . | . | . | .
